Reference: ChEMBL document CHEMBL1143324, “New N-substituted 9-azabicyclo[3.3.1]nonan-3alpha-yl phenylcarbamate analogs as sigma2 receptor ligands: synthesis, in vitro characterization, and evaluation as PET imaging and chemosensitization agents” (Bioorg Med Chem, 2009)
Blank lines part the entries; values can stand above or below the compound they belong to.

What was measured:
[1] = Displacement of [3H]RHM-1 from sigma 2-type opioid receptor in rat liver homogenates; format: tissue-based
[2] = biological target: Sigma non-opioid intracellular receptor 1 (Cavia porcellus, UniProt Q60492); test: Displacement of [3H](+)-pentazocine from sigma 1-type opioid receptor in guinea pig brain homogenates; format: tissue-based
Sigma non-opioid intracellular receptor 1, sequence (Q60492 whole entry): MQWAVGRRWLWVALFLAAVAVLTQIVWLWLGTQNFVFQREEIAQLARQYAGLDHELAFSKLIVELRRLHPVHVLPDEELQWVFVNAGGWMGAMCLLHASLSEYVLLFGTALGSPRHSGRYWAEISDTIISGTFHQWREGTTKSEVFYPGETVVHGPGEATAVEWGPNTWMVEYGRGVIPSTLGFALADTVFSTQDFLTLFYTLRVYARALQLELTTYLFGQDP

[3] = Selectivity ratio, Ki for sigma 1 receptor in guinea pig brain homogenates to Ki for sigma 2 receptor in rat liver homogenates; format: tissue-based
[4] = Partition coefficient, log P of the compound; format: physicochemical; conditions: octanol/water
[5] = Ratio of drug level in tumor to fat of mouse EMT6 cells bearing BALB/c mouse after 1 hr; format: ADME, cell-based; conditions: emt6, 1 h
In short: (§1)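 Tumor-to-tissue ratios were calculated from %ID/g values at 5 min, 30 min, 1 h and 2 h. The 18F tracer (~20 µCi, tail vein, 10% ethanol/90% water) was given to female BALB/c mice bearing s.c. EMT-6 tumors (~5×10^5 cells implanted 11 days prior; ~100-150 mg). Tissues were gamma-counted against a diluted standard of the injected dose.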

[6] = Ratio of drug level in tumor to muscle of mouse EMT6 cells bearing BALB/c mouse after 1 hr; format: ADME, cell-based; conditions: emt6, 1 h; in short: as §1
[7] = Ratio of drug level in tumor to muscle of mouse EMT6 cells bearing BALB/c mouse after 5 mins; format: ADME, cell-based; conditions: emt6, 5 min; in short: as §1
[8] = Ratio of drug level in tumor to muscle of mouse EMT6 cells bearing BALB/c mouse after 2 hrs; format: ADME, cell-based; conditions: emt6, 2 h; in short: as §1
[9] = test system: Muscle tissue; test: Biodistribution in iv dosed mouse EMT6 cells bearing BALB/c mouse muscle after 1 hr; format: ADME, organism-based; conditions: in vivo
In short: (§2)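 Female BALB/c mice were implanted s.c. in the scapular region with ~5×10^5 EMT-6 cells in PBS 11 days earlier, giving tumors of ~100-150 mg. The 18F tracer (~20 µCi per 150 µL, in 10% ethanol/90% water) was given via tail vein, and mice were killed at 5 min, 30 min, 1 h or 2 h. Tissues were weighed and gamma-counted against a diluted injected-dose standard, giving %ID/g.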

[10] = test system: Liver; test: Biodistribution in iv dosed mouse EMT6 cells bearing BALB/c mouse liver after 5 mins; format: ADME, organism-based; conditions: in vivo; in short: as §2
[11] = test system: Liver; test: Biodistribution in iv dosed mouse EMT6 cells bearing BALB/c mouse liver after 30 mins; format: ADME, organism-based; conditions: in vivo, 0.5 h; in short: as §2
[12] = Ratio of drug level in tumor to blood of mouse EMT6 cells bearing BALB/c mouse after 30 mins; format: ADME, cell-based; conditions: emt6, 0.5 h; in short: as §1
[13] = test system: Blood; test: Biodistribution in iv dosed mouse EMT6 cells bearing BALB/c mouse blood after 30 mins; format: ADME, organism-based; conditions: in vivo, 0.5 h; in short: as §2
[14] = Ratio of drug level in tumor to fat of mouse EMT6 cells bearing BALB/c mouse after 30 mins; format: ADME, cell-based; conditions: emt6, 0.5 h; in short: as §1
[15] = test system: Heart; test: Biodistribution in iv dosed mouse EMT6 cells bearing BALB/c mouse heart after 5 mins; format: ADME, organism-based; conditions: in vivo; in short: as §2
[16] = Ratio of drug level in tumor to muscle of mouse EMT6 cells bearing BALB/c mouse after 30 mins; format: ADME, cell-based; conditions: emt6, 0.5 h; in short: as §1
[17] = Biodistribution in tumor of iv dosed mouse EMT6 cells bearing BALB/c mouse after 2 hrs; format: ADME, organism-based, Neoplasm; conditions: in vivo; in short: as §2
[18] = Ratio of drug level in tumor to fat of mouse EMT6 cells bearing BALB/c mouse after 5 mins; format: ADME, cell-based; conditions: emt6, 5 min; in short: as §1
[19] = Ratio of drug level in tumor to blood of mouse EMT6 cells bearing BALB/c mouse after 1 hr; format: ADME, cell-based; conditions: emt6, 1 h; in short: as §1
[20] = test system: Muscle tissue; test: Biodistribution in iv dosed mouse EMT6 cells bearing BALB/c mouse muscle after 30 mins; format: ADME, organism-based; conditions: in vivo, 0.5 h; in short: as §2
[21] = Ratio of drug level in tumor to fat of mouse EMT6 cells bearing BALB/c mouse after 2 hrs; format: ADME, cell-based; conditions: emt6, 2 h; in short: as §1
[22] = test system: Bone; test: Biodistribution in iv dosed mouse EMT6 cells bearing BALB/c mouse bone after 2 hrs; format: ADME, organism-based, Bone element; conditions: in vivo; in short: as §2
[23] = test system: Blood; test: Biodistribution in iv dosed mouse EMT6 cells bearing BALB/c mouse blood after 1 hr; format: ADME, organism-based; conditions: in vivo; in short: as §2
[24] = Ratio of drug level in tumor to muscle of […] EMT6 cells bearing BALB/c mouse after 2 hrs; format: ADME, cell-based; conditions: emt6, 2 h
[25] = test system: Kidney; test: Biodistribution in iv dosed mouse EMT6 cells bearing BALB/c mouse kidney after 1 hr; format: ADME, organism-based; conditions: in vivo; in short: as §2
[26] = Ratio of drug level in tumor to blood of mouse EMT6 cells bearing BALB/c mouse after 5 mins; format: ADME, cell-based; conditions: emt6, 5 min; in short: as §1
[27] = Ratio of drug level in tumor to muscle of […] EMT6 cells bearing BALB/c mouse after 30 mins; format: ADME, cell-based; conditions: emt6, 0.5 h
[28] = test system: Brain; test: Biodistribution in iv dosed mouse EMT6 cells bearing BALB/c mouse brain after 1 hr; format: ADME, organism-based; conditions: in vivo; in short: as §2
[29] = Ratio of drug level in tumor to blood of mouse EMT6 cells bearing BALB/c mouse after 2 hrs; format: ADME, cell-based; conditions: emt6, 2 h; in short: as §1
[30] = Ratio of drug level in tumor to muscle of […] EMT6 cells bearing BALB/c mouse after 1 hr; format: ADME, cell-based; conditions: emt6, 1 h
[31] = test system: Brain; test: Biodistribution in iv dosed mouse EMT6 cells bearing BALB/c mouse brain after 30 mins; format: ADME, organism-based; conditions: in vivo, 0.5 h; in short: as §2
[32] = Biodistribution in tumor of iv dosed mouse EMT6 cells bearing BALB/c mouse after 5 mins; format: ADME, organism-based, Neoplasm; conditions: in vivo; in short: as §2
[33] = Ratio of drug level in tumor to muscle of […] EMT6 cells bearing BALB/c mouse after 5 mins; format: ADME, cell-based; conditions: emt6, 5 min
[34] = test system: Heart; test: Biodistribution in iv dosed mouse EMT6 cells bearing BALB/c mouse heart after 30 mins; format: ADME, organism-based; conditions: in vivo, 0.5 h; in short: as §2
[35] = biological target: T1, 5-hydroxytryptamine receptor 3A (Homo sapiens, UniProt P46098); test: Binding affinity to 5HT3 receptor
T1 sequence (P46098 whole entry): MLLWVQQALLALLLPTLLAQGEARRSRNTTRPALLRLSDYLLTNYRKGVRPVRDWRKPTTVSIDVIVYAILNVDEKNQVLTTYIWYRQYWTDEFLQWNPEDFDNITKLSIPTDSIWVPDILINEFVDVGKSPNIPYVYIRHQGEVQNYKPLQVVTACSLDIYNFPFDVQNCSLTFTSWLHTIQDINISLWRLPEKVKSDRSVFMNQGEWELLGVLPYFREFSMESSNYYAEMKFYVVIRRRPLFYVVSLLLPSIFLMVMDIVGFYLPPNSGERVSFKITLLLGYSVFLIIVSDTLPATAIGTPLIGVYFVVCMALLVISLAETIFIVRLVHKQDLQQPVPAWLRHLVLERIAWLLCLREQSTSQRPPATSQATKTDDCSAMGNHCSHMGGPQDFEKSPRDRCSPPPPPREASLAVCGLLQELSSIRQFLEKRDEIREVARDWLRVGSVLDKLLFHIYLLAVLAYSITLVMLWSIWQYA

[36] = biological target: 5-hydroxytryptamine receptor 4 (Homo sapiens, UniProt Q13639); test: Binding affinity to 5HT4 receptor
5-hydroxytryptamine receptor 4, sequence (Q13639 whole entry): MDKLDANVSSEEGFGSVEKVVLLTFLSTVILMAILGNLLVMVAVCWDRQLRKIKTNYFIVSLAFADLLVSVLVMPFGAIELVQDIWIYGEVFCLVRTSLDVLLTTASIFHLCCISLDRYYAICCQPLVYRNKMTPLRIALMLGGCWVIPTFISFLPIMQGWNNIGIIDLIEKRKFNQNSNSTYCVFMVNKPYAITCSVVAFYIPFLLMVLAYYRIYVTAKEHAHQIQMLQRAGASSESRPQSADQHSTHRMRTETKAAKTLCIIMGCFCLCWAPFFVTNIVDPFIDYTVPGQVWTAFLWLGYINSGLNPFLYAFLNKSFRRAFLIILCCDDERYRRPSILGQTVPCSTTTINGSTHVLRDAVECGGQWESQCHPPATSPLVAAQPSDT

[37] = test system: EMT6; test: Binding affinity to sigma 2 receptor in mouse EMT6 cell membrane homogenates; format: cell membranes; conditions: tested as the 18F-labelled form

SMILES: COc1ccc(CN2C3CCCC2CC(OC(=O)Nc2cc(C)ccc2OC)C3)cc1 (configuration not stated)
- Ki [1]: 40.7 nM
- Ki [2]: 323 nM
- Ratio Ki [3]: 8
- logP [4]: 3.3

SMILES: COc1ccc(C)cc1NC(=O)OC1CC2CCCC(C1)N2CCc1ccc(N(C)C)cc1 (configuration not stated)
- Ki [1]: 195 nM
- Ki [2]: 1870 nM
- Ratio Ki [3]: 10
- logP [4]: 3.36

SMILES: COc1ccc(C)cc1NC(=O)OC1CC2CCCC(C1)N2Cc1ccc(CC[18F])cc1 (configuration not stated)
- Activity [5]: 0.41 % ID/g
- Activity [6]: 1.92 % ID/g
- Activity [7]: 0.3 % ID/g
- Activity [8]: 2.53 % ID/g
- Activity [9]: 1.92 % ID/g
- Activity [10]: 21.14 % ID/g
- Activity [11]: 28.5 % ID/g
- Activity [12]: 3.67 % ID/g
- Activity [13]: 0.99 % ID/g
- Activity [14]: 0.45 % ID/g
- Activity [15]: 18.49 % ID/g
- Activity [16]: 1.32 % ID/g
- Activity [17]: 4.08 % ID/g
- Activity [18]: 0.65 % ID/g
- Activity [19]: 3.86 % ID/g
- Activity [20]: 2.9 % ID/g
- Activity [21]: 0.32 % ID/g
- Activity [22]: 5.68 % ID/g
- Activity [23]: 0.93 % ID/g
- Activity [24]: 0.82 % ID/g
- Activity [25]: 10.38 % ID/g
- Activity [26]: 0.82 % ID/g
- Activity [27]: 0.22 % ID/g
- Activity [28]: 1.55 % ID/g
- Activity [29]: 6.96 % ID/g
- Activity [30]: 0.42 % ID/g
- Activity [31]: 2.12 % ID/g
- Activity [32]: 1.39 % ID/g
- Activity [33]: 0.01 % ID/g
- Activity [34]: 3.7 % ID/g

SMILES: COc1ccc(C)cc1NC(=O)OC1CC2CCCC(C1)N2CCF (configuration not stated)
- Ki [1]: 143 nM
- Ki [2]: 2000 nM
- Ratio Ki [3]: 14
- logP [4]: 2.85

SMILES: CCn1c(=O)n(C(=O)NC2CC3CCC(C2)N3C)c2ccccc21 (configuration not stated)
- Ki [1]: 32 nM
- Ki [2]: 6300 nM
- Ki [35]: 1 nM
- Ki [36]: 13 nM

SMILES: COc1ccc(C)cc1C(=O)NCCCCN1CCc2cc(OO)c(OO)cc2C1
- Ki [1]: 10.3 nM
- Ki [2]: 3080 nM

SMILES: COc1ccc(C)cc1NC(=O)OC1CC2CCCC(C1)N2Cc1ccc(SC)cc1 (configuration not stated)
- Ki [1]: 8190 nM
- Ki [2]: 2020 nM
- logP [4]: 3.92

SMILES: COc1ccc(C)cc1NC(=O)OC1CC2CCCC(C1)N2Cc1ccncc1 (configuration not stated)
- Ki [1]: 522 nM
- Ki [2]: 1560 nM
- Ratio Ki [3]: 3
- logP [4]: 2.94

SMILES: COc1ccc(C)cc1NC(=O)OC1CC2CCCC(C1)N2Cc1ccccc1 (configuration not stated)
- Ki [1]: 3.1 nM
- Ki [35]: > 1000 nM
- Ki [36]: > 1000 nM

SMILES: COc1ccc(C)cc1NC(=O)OC1CC2CCCC(C1)N2Cc1ccc(F)nc1 (configuration not stated)
- Ki [1]: 572 nM
- Ki [2]: 2510 nM
- Ratio Ki [3]: 4
- logP [4]: 3.21

SMILES: COc1ccc(C)cc1NC(=O)OC1CC2CCCC(C1)N2Cc1ccc(N(C)C)cc1 (configuration not stated)
- Ki [1]: 2.58 nM
- Ki [2]: 1440 nM
- Ratio Ki [3]: 557
- logP [4]: 3.02

SMILES: COc1ccc(CCN2C3CCCC2CC(OC(=O)Nc2cc(C)ccc2OC)C3)cc1 (configuration not stated)
- Ki [1]: 126 nM
- Ki [2]: 447 nM
- Ratio Ki [3]: 4
- logP [4]: 3.22

SMILES: COc1ccc(C)cc1NC(=O)OC1CC2CCCC(C1)N2Cc1ccc(CCF)cc1 (configuration not stated)
- Ki [1]: 0.82 nM
- Activity [37]: 2 nM
- Ki [2]: 1710 nM
- Ratio Ki [3]: 2090

SMILES: COc1ccc(C)cc1NC(=O)OC1CC2CCCC(C1)N2Cc1cccnc1 (configuration not stated)
- Ki [1]: 184 nM
- Ki [2]: 2350 nM
- Ratio Ki [3]: 13
- logP [4]: 2.7

SMILES: COc1ccc(C)cc1NC(=O)OC1CC2CCCC(C1)N2CCc1ccc(CCF)cc1 (configuration not stated)
- Ki [1]: 276 nM
- Ki [2]: 2630 nM
- Ratio Ki [3]: 10
- logP [4]: 3.69

SMILES: C=CCN1C2CCCC1CC(OC(=O)Nc1cc(C)ccc1OC)C2 (configuration not stated)
- Ki [1]: 85.9 nM
- Ki [2]: 1260 nM
- Ratio Ki [3]: 15
- logP [4]: 2.86

- logP [4]: 3.36
SMILES: O=C(CCCN1CCC(O)(c2ccc(Cl)cc2)CC1)c1ccc(F)cc1 [HALOPERIDOL]
